The subject of series [1] is Plasmodium falciparum. In words: Antimalarial activity against Plasmodium falciparum 3D7 after 72 hrs by SYBR green fluorescence assay. The class given is functional, organism-based. The note with it: 3D7, 72 h. A digest of the protocol: (§1)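 P. falciparum grown in O+ erythrocytes, screened in medium without human serum plus 0.5% Albumax II. Twelve-point half-log dilutions up to 10 μM final. 0.3% parasitemia, 2.5% hematocrit; 72 h at 37 °C under low-oxygen gas. Lysis buffer with SYBR Green added, 24 h at 25 °C, fluorescence read at 485/530 nm.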

Series [2] concerns Plasmodium falciparum. Nature of the series: Antimalarial activity against Plasmodium falciparum W2 after 72 hrs by SYBR green fluorescence assay. The class given is functional, organism-based. The note with it: W2, 72 h. The method, boiled down:
as §1

The nature of series [3]: Permeability of the compound by PAMPA. The class given is ADME. The method, boiled down: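 PAMPA in 96-well filter plates. Permeated compound quantified by UV absorbance at 260–290 nm. Reported as percentage absorbed.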
A general note: PAMPA measures passive passage across an artificial lipid membrane.

Series [4] relates to Mus musculus. Nature of the series: AUC (0 to 24 hrs) in Balb/c mouse at 5 mg/kg, iv. It counts as ADME, organism-based, Plasma. Set-up: time < 24 hr, dose 5 mg/kg, route intravenous. The note with it: in vivo. A digest of the protocol:
(§2)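 Male Balb/c mice (n = 3 per group). Compound as a 2.5 mg/mL solution in PEG300/D5W 3:1, filtered. Given by lateral tail vein at 5 mg/kg (2 mL/kg) or orally at 20 mg/kg (8 mL/kg). Six serial 50 μL retro-orbital blood samples to 24 h, heparinized plasma. Plasma extracted with acetonitrile:methanol 3:1 with internal standard, LC-MS/MS. Noncompartmental analysis; F = AUCpo×dose_iv/AUCiv×dose_po.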

For series [5], the system named is Mus musculus. Nature of the series: AUC (0 to 24 hrs) in Balb/c mouse at 20 mg/kg, po. The arrangement: time < 24 hr, dose 20 mg/kg, route oral. The note with it: in vivo. The class given is ADME, organism-based, Plasma. A digest of the protocol: as §2
Series [6] can be described thus: Apparent permeability across apical to basolateral side in human Caco2 cells by LC/MS analysis. It counts as ADME, cell-based. The note with it: Caco-2. The method, boiled down:
(§3)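 Caco-2 monolayers in 96-well format. Compound measured in apical and basolateral chambers by LC/MS, giving Papp in the A–B and B–A directions. Values reported in cm/s × 10⁶.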
In general terms: Passage across Caco-2 layers is used to estimate intestinal permeability.

The nature of series [7]: Apparent permeability across basolateral to apical side in human Caco2 cells by LC/MS analysis. It counts as ADME, cell-based. The note with it: Caco-2. A digest of the protocol:
as §3

Series [8] in a line: Metabolic stability in mouse liver microsomes assessed as hepatic extraction ratio by LC/MS/MS analysis. The class given is ADME, Microsome. A digest of the protocol:
(§4)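 Liver microsomes (human, mouse, rat). Compound depletion followed by LC/MS/MS. Loss of parent used to derive in vitro half-life and hepatic extraction ratio.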
On the technique in general: Liver microsomes are vesicles of endoplasmic reticulum, rich in cytochrome P450 enzymes.

Series [9] can be described thus: Metabolic stability in mouse liver microsomes assessed as hepatic extraction ratio by LC/MS/MS analysis in presence of CYP. It counts as ADME, Microsome. The method, boiled down:
as §4

A short description of series [10]: Metabolic stability in rat liver microsomes assessed as hepatic extraction ratio by LC/MS/MS analysis in presence of CYP. It counts as ADME, Microsome. A digest of the protocol:
as §4

Series [11] in a line: Metabolic stability in human liver microsomes assessed as hepatic extraction ratio by LC/MS/MS analysis in presence of CYP. It counts as ADME, Microsome. A digest of the protocol:
as §4

Each structure is given as a SMILES string.

In general, EC50 refers to the concentration that produces a half-maximal response. Low values mean a more potent agent, high ones a less potent agent. A word on the AUC: it is concentration integrated over time. High values mean more exposure, low ones less exposure. Usually Papp A→B stands for the apparent permeability from the apical to the basolateral side of a cell layer. The term Papp B→A denotes the apparent permeability from the basolateral to the apical side of a cell layer.

Turning to `CC(C)(N)C(=O)N1CCn2c(nc(-c3ccc(F)cc3)c2Nc2ccc(F)cc2)C1`, the EC50 is 20 nM with Plasmodium falciparum [1] and 25 nM in the series with Plasmodium falciparum [2]. This compound also registered a permeability in series [3] of 81%. In addition, the results for the exposure (AUC) in the series with Mus musculus [4] and in the series on Mus musculus [5] were 3.442 µM·h and 17.894 µM·h, respectively.
The corresponding values for `NCC(=O)N1CCn2c(nc(-c3ccc(F)cc3)c2Nc2ccc(F)cc2)C1` are 24 nM, 23 nM, 52%, 1.072 µM·h and 0.965 µM·h.
Consider `NCC(=O)N1CCn2c(nc(-c3ccc(F)cc3)c2Nc2ccc(F)c(Cl)c2)C1`, for which the EC50 with Plasmodium falciparum [1] and in the series on Plasmodium falciparum [2] was 4 nM each time.
Turning to `C[C@H]1c2nc(-c3ccc(F)cc3)c(Nc3ccc(F)c(Cl)c3)n2CCN1C(=O)CN`, the results for the EC50 in the series on Plasmodium falciparum [1] and in the series with Plasmodium falciparum [2] were 29 nM and 24 nM, respectively.
The corresponding values for `C[C@@H]1c2nc(-c3ccc(F)cc3)c(Nc3ccc(F)c(Cl)c3)n2CCN1C(=O)CN` are 31 nM and 29 nM.
For `CC(C)[C@H]1c2nc(-c3ccc(F)cc3)c(Nc3ccc(F)c(Cl)c3)n2CCN1C(=O)CN`, in that order: 343 nM and 470 nM.
For `CC(C)[C@@H]1c2nc(-c3ccc(F)cc3)c(Nc3ccc(F)c(Cl)c3)n2CCN1C(=O)CN`, in that order: 168 nM and 202 nM.
For `CC1(C)c2nc(-c3ccc(F)cc3)c(Nc3ccc(F)c(Cl)c3)n2CCN1C(=O)CN`, the EC50 with Plasmodium falciparum [1] amounted to 27 nM; with Plasmodium falciparum [2], 24 nM.
`Cc1ccc(Nc2c(-c3ccc(F)cc3)nc3n2CCN(C(=O)CN)C3(C)C)cc1`: the results for the EC50 in the series on Plasmodium falciparum [1] and with Plasmodium falciparum [2] were 8 nM and 6 nM, respectively.
The corresponding values for `CC1(C)Cn2c(nc(-c3ccc(F)cc3)c2Nc2ccc(F)cc2)CN1C(=O)CN` are 82 nM and 111 nM.
On to `CC1(C)CN(C(=O)CN)Cc2nc(-c3ccc(F)cc3)c(Nc3ccc(F)cc3)n21`, for which the figures for the EC50 in the series on Plasmodium falciparum [1] and with Plasmodium falciparum [2] were 80 nM and 76 nM, respectively.
Regarding `CC(C)(N)C(=O)N1CCn2c(nc(-c3ccc(F)cc3)c2Nc2ccc(F)cc2)C1(C)C`, the EC50 in the series with Plasmodium falciparum [1] was 10 nM; in the series on Plasmodium falciparum [2], 9 nM. Besides, the permeability in [3] was determined as 99.5%. In series [6], the Papp A→B worked out at 1.2 ×10⁻⁶ cm/s. The Papp B→A in series [7] is 0.97 ×10⁻⁶ cm/s.
In the case of `CC(C)(N)C(=O)N1CCn2c(nc(-c3ccc(F)cc3)c2Nc2ccc(F)c(F)c2)C1(C)C`, the figures for the EC50 in the series with Plasmodium falciparum [1] and with Plasmodium falciparum [2] were 13 nM and 7 nM, respectively.
Consider `Cc1ccc(Nc2c(-c3ccc(F)cc3)nc3n2CCNC3)cc1`, for which the EC50 with Plasmodium falciparum [1] stood at 161 nM; in the series with Plasmodium falciparum [2] it was 178 nM. Further, the hepatic extraction ratio in series [8] came to 0.8; in series [9], 0.87; in series [10] it was 0.96; in series [11] it was 0.79. For the same compound, the permeability in series [3] is given as 99.5%. Also, the Papp A→B in series [6] is 8.2 ×10⁻⁶ cm/s. In series [7], the Papp B→A amounted to 2.36 ×10⁻⁶ cm/s.
In the case of `Cc1ccc(Nc2c(-c3ccc(F)cc3)nc3n2CC(=O)NC3)cc1`, the EC50 in the series with Plasmodium falciparum [1] is 1080 nM; with Plasmodium falciparum [2], 1170 nM. In addition, the hepatic extraction ratio in [8] was determined as 0.7; in series [9] it was 0.66; in series [10] it was 0.95; in series [11], 0.44. This compound also returned a permeability in series [3] of 80.9%. Also, the Papp A→B in series [6] was found to be 15 ×10⁻⁶ cm/s. For the same compound, the Papp B→A in [7] is 14.4 ×10⁻⁶ cm/s.
For the compound `Cc1ccc(Nc2c(-c3ccc(F)cc3)nc3n2CC(=O)NC3(C)C)cc1`, the 50% effective concentration (EC50) in the series with Plasmodium falciparum [1] was found to be 138 nM; in the series with Plasmodium falciparum [2], 136 nM. The hepatic extraction ratio in series [8] and in [9] was 0.72 in each case.
Consider `Cc1ccc(Nc2c(-c3ccc(F)cc3)nc3n2CCNC3(C)C)cc1`, for which the EC50 with Plasmodium falciparum [1] and in the series on Plasmodium falciparum [2] was 13 nM each time. Besides, the hepatic extraction ratio in series [8] was 0.77; in series [9] it was 0.87; in series [10], 0.93; in [11], 0.88. For the same compound, the permeability in series [3] is 99.9%. For the same compound, the Papp A→B in series [6] turned out to be 15.6 ×10⁻⁶ cm/s. In series [7], the Papp B→A turned out to be 6.96 ×10⁻⁶ cm/s.

For the origin of these results see ChEMBL document CHEMBL2057141, “Imidazolopiperazines: lead optimization of the second-generation antimalarial agents” (J Med Chem, 2012).
